Measured values reported in ChEMBL document CHEMBL4673343, “Lythrum salicaria Ellagitannins Stimulate IPEC-J2 Cells Monolayer Formation and Inhibit Enteropathogenic Escherichia coli Growth and Adhesion” (J Nat Prod, 2020).
≈ marks a conversion by molar mass, not a printed value. Calls of active or inactive are those of the source. The rule behind the calls is not given here.

What was measured:
Escherichia coli [1] = assay: Growth inhibition of Escherichia coli 0147:K89:K88 at 20 to 500 uM measured every 5 mins for 24 hrs by turbidometric analysis; assay type: functional, organism-based; conditions: dose 20-500 µM, time hrs <=24
Summary of the method: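 Compound stocks were made in DMSO and filtered. The turbidimetric assay used double-strength BHI, 20–500 μM, E. coli at final 10^4 CFU/mL, and sealed anaerobic plates at 37 °C. OD690 was read every 5 min over 24 h.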

Escherichia coli [2] = assay: Growth inhibition of Escherichia coli DSM 2840 at 20 to 500 uM measured every 5 mins for 24 hrs by turbidometric analysis; assay type: functional, organism-based; conditions: dose 20-500 µM, time hrs <=24
Summary of the method: (§1)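 Strains were revived from cryostocks and passaged twice daily in BHI with shaking at 37 °C over 2 days. Double-strength BHI plus diluted test stock (compounds in DMSO, 0.22 μm filtered), inoculum at final 10^4 CFU/mL, film-sealed for anaerobic conditions, 37 °C in plate reader. OD690 was read every 5 min for 24 h; lag time came from the lag-exponential method. Three independent experiments were run, each in triplicate.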

IPEC-J2 [3] = assay: Induction of porcine IPEC-J2 cells monolayer development assessed as increase in transepithelial electrical resistance at 50 uM after 6 days by voltammetric method; assay type: functional, cell-based; conditions: Sus scrofa domesticus, time 6.0 day
Escherichia coli [4] = assay: Growth inhibition of Escherichia coli 0147:K89:K88 assessed as doubling time at 5 uM measured every 5 mins for 24 hrs by turbidometric analysis (reference value: 34.1 +/- 0.5 min); assay type: functional; conditions: time hrs <=24; summary of the method: as §1
Escherichia coli [5] = assay: Antibacterial activity against Escherichia coli by two-fold serial dilution method; assay type: functional
Escherichia coli [6] = assay: Antibacterial activity against Escherichia coli; assay type: functional
Summary of the method: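 Strains: enteropathogenic E. coli O147:K89:K88 (Abbotstown) and non-fimbriated DSM 2840. Both were subcultured in BHI with shaking at 37 °C for 2 days, then inoculated at 10^4 CFU/mL final in BHI microplates. Extract stock was in water and pure compounds in DMSO, tested at 20–2000 μg/mL (extract), with ciprofloxacin as positive control. Plates were sealed for anaerobic conditions at 37 °C, and OD690 was read every 5 min for 24 h. MIC-level wells were plated on BHI agar (48 h). Three independent experiments were run in triplicate.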

Escherichia coli [7] = assay: Growth inhibition of Escherichia coli DSM 2840 assessed as lag time at 100 uM measured every 5 mins for 24 hrs by turbidometric analysis (reference value: 312 min); assay type: functional; conditions: time hrs <=24; summary of the method: as §1
Escherichia coli [8] = assay: Growth inhibition of Escherichia coli DSM 2840 assessed as doubling time at 20 uM measured every 5 mins for 24 hrs by turbidometric analysis (reference value: 31.6 +/- 0.8 min); assay type: functional; conditions: time hrs <=24; summary of the method: as §1
Escherichia coli [9] = assay: Growth inhibition of Escherichia coli DSM 2840 assessed as lag time at 20 uM measured every 5 mins for 24 hrs by turbidometric analysis (reference value: 312 min); assay type: functional; conditions: time hrs <=24; summary of the method: as §1
Escherichia coli [10] = assay: Growth inhibition of Escherichia coli 0147:K89:K88 assessed as lag time at 500 uM measured every 5 mins for 24 hrs by turbidometric analysis (reference value: 300 min); assay type: functional; conditions: time hrs <=24; summary of the method: as §1
IPEC-J2 [11] = assay: Induction of porcine IPEC-J2 cells monolayer development assessed as increase in transepithelial electrical resistance at 20 uM after 6 days by voltammetric method; assay type: functional, cell-based; conditions: Sus scrofa domesticus, time 6.0 day
Summary of the method: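 IPEC-J2 cells were seeded at 5 × 10^5/insert (0.4 μm PET) and cultured until TEER exceeded 1 kΩ cm2 (day 7). Apical medium was then replaced with 20 μM compound or PBS and renewed at day 10, with basolateral medium changed in parallel. TEER was read with an EVOM2 chopstick electrode at days 10 and 13. Mann–Whitney test versus PBS.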

Escherichia coli [12] = assay: Growth inhibition of Escherichia coli DSM 2840 assessed as doubling time at 10 uM measured every 5 mins for 24 hrs by turbidometric analysis (reference value: 31.6 +/- 0.8 min); assay type: functional; conditions: time hrs <=24; summary of the method: as §1
Escherichia coli [13] = assay: Antibacterial activity against invasive E gene positive Escherichia coli; assay type: functional
Escherichia coli [14] = assay: Growth inhibition of Escherichia coli 0147:K89:K88 assessed as doubling time at 10 uM measured every 5 mins for 24 hrs by turbidometric analysis (reference value: 34.1 +/- 0.5 min); assay type: functional; conditions: time hrs <=24; summary of the method: as §1
Escherichia coli [15] = assay: Antibacterial activity against Shiga-like toxin positive Escherichia coli; assay type: functional
Escherichia coli [16] = assay: Growth inhibition of Escherichia coli 0147:K89:K88 assessed as lag time at 20 uM measured every 5 mins for 24 hrs by turbidometric analysis (reference value: 300 min); assay type: functional; conditions: time hrs <=24; summary of the method: as §1
Escherichia coli [17] = assay: Growth inhibition of Escherichia coli 0147:K89:K88 assessed as doubling time at 200 uM measured every 5 mins for 24 hrs by turbidometric analysis (reference value: 34.1 +/- 0.5 min); assay type: functional; conditions: time hrs <=24; summary of the method: as §1
Escherichia coli [18] = assay: Growth inhibition of Escherichia coli DSM 2840 assessed as lag time at 10 uM measured every 5 mins for 24 hrs by turbidometric analysis (reference value: 312 min); assay type: functional; conditions: time hrs <=24; summary of the method: as §1
Escherichia coli [19] = assay: Growth inhibition of Escherichia coli 0147:K89:K88 infected in porcine IPEC-J2 cells assessed as inhibition of EPEC adhesion 100 uM preincubated for 24 hrs followed by compound wash subsequently infected with bacteria by CFDA-SE staining based flow cytometric analysis; assay type: functional; conditions: 0147:K89:K88, IPEC-J2, in Sus scrofa
Summary of the method: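 IPEC-J2 cells were seeded at 10^5/well and grown 7 days. On day 8 they were treated 24 h, then washed twice with warm PBS and given antibiotic-free medium. Infection used CFDA-SE-labelled (1 mM, 120 min, 37 °C) O147:K89:K88 at MOI 100 for 45 min, followed by three PBS washes and trypsinization. Flow cytometry measured MFI over 10 000 events. Mean ± SD of three experiments in triplicate; Dunnett's test versus PBS.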

Escherichia coli [20] = assay: Growth inhibition of Escherichia coli DSM 2840 assessed as lag time at 500 uM measured every 5 mins for 24 hrs by turbidometric analysis (reference value: 312 min); assay type: functional; conditions: time hrs <=24; summary of the method: as §1
Escherichia coli [21] = assay: Growth inhibition of Escherichia coli 0147:K89:K88 assessed as lag time at 200 uM measured every 5 mins for 24 hrs by turbidometric analysis (reference value: 300 min); assay type: functional; conditions: time hrs <=24; summary of the method: as §1
Escherichia coli [22] = assay: Growth inhibition of Escherichia coli DSM 2840 assessed as lag time at 200 uM measured every 5 mins for 24 hrs by turbidometric analysis (reference value: 312 min); assay type: functional; conditions: time hrs <=24; summary of the method: as §1
Escherichia coli [23] = assay: Growth inhibition of Escherichia coli 0147:K89:K88 assessed as lag time at 10 uM measured every 5 mins for 24 hrs by turbidometric analysis (reference value: 300 min); assay type: functional; conditions: time hrs <=24; summary of the method: as §1
Escherichia coli [24] = assay: Growth inhibition of Escherichia coli 0147:K89:K88 assessed as doubling time at 500 uM measured every 5 mins for 24 hrs by turbidometric analysis (reference value: 34.1 +/- 0.5 min); assay type: functional; conditions: time hrs <=24; summary of the method: as §1
Escherichia coli [25] = assay: Growth inhibition of Escherichia coli 0147:K89:K88 assessed as doubling time at 100 uM measured every 5 mins for 24 hrs by turbidometric analysis (reference value: 34.1 +/- 0.5 min); assay type: functional; conditions: time hrs <=24; summary of the method: as §1
Escherichia coli [26] = assay: Growth inhibition of Escherichia coli DSM 2840 assessed as doubling time at 5 uM measured every 5 mins for <=24 hrs by turbidometric analysis (reference value: 31.6 +/- 0.8 min); assay type: functional; conditions: time hrs <=24; summary of the method: as §1
Escherichia coli [27] = assay: Growth inhibition of Escherichia coli DSM 2840 assessed as doubling time at 500 uM measured every 5 mins for 24 hrs by turbidometric analysis (reference value: 31.6 +/- 0.8 min); assay type: functional; conditions: time hrs <=24; summary of the method: as §1
Escherichia coli [28] = assay: Growth inhibition of Escherichia coli 0147:K89:K88 assessed as doubling time at 20 uM measured every 5 mins for 24 hrs by turbidometric analysis (reference value: 34.1 +/- 0.5 min); assay type: functional; conditions: time hrs <=24; summary of the method: as §1
Escherichia coli [29] = assay: Antibacterial activity against heat stable toxin gene positive Escherichia coli; assay type: functional
Escherichia coli [30] = assay: Antibacterial activity against Escherichia coli ATCC 25922; assay type: functional
Escherichia coli [31] = assay: Antibacterial activity against heat labile toxin gene positive Escherichia coli; assay type: functional
Escherichia coli [32] = assay: Growth inhibition of Escherichia coli DSM 2840 assessed as doubling time at 200 uM measured every 5 mins for 24 hrs by turbidometric analysis (reference value: 31.6 +/- 0.8 min); assay type: functional; conditions: time hrs <=24; summary of the method: as §1
Escherichia coli [33] = assay: Growth inhibition of Escherichia coli 0147:K89:K88 measured every 5 mins for 24 hrs by turbidometric analysis; assay type: functional; conditions: time hrs <=24; summary of the method: as §1
Escherichia coli [34] = assay: Growth inhibition of Escherichia coli DSM 2840 assessed as lag time at 50 uM measured every 5 mins for 24 hrs by turbidometric analysis (reference value: 312 min); assay type: functional; conditions: time hrs <=24; summary of the method: as §1
Escherichia coli [35] = assay: Growth inhibition of Escherichia coli 0147:K89:K88 assessed as lag time at 50 uM measured every 5 mins for 24 hrs by turbidometric analysis (reference value: 300 min); assay type: functional; conditions: time hrs <=24; summary of the method: as §1
Escherichia coli [36] = assay: Growth inhibition of Escherichia coli 0147:K89:K88 assessed as doubling time at 50 uM measured every 5 mins for 24 hrs by turbidometric analysis (reference value: 34.1 +/- 0.5 min); assay type: functional; conditions: time hrs <=24; summary of the method: as §1
Escherichia coli [37] = assay: Antibacterial activity against Escherichia coli IFO 3972; assay type: functional
Escherichia coli [38] = assay: Growth inhibition of Escherichia coli DSM 2840 assessed as lag time at 5 uM measured every 5 mins for 24 hrs by turbidometric analysis (reference value: 312 min); assay type: functional; conditions: time hrs <=24; summary of the method: as §1
Escherichia coli [39] = assay: Growth inhibition of Escherichia coli DSM 2840 assessed as doubling time at 50 uM measured every 5 mins for 24 hrs by turbidometric analysis (reference value: 31.6 +/- 0.8 min); assay type: functional; conditions: time hrs <=24; summary of the method: as §1
Escherichia coli [40] = assay: Growth inhibition of Escherichia coli 0147:K89:K88 assessed as lag time at 5 uM measured every 5 mins for 24 hrs by turbidometric analysis (reference value: 300 min); assay type: functional; conditions: time hrs <=24; summary of the method: as §1
Escherichia coli [41] = assay: Growth inhibition of Escherichia coli DSM 2840 assessed as doubling time at 100 uM measured every 5 mins for 24 hrs by turbidometric analysis (reference value: 31.6 +/- 0.8 min); assay type: functional; conditions: time hrs <=24; summary of the method: as §1
Escherichia coli [42] = assay: Growth inhibition of Escherichia coli 0147:K89:K88 assessed as lag time at 100 uM measured every 5 mins for 24 hrs by turbidometric analysis (reference value: 300 min); assay type: functional; conditions: time hrs <=24; summary of the method: as §1

`O=c1oc2cc(O)ccc2c2ccc(O)cc12` was tested, and the “growth inhibition (GI)” value (Escherichia coli [1]) was “inactive”, the “growth inhibition (GI)” value (Escherichia coli [2]) was “inactive” and the Activity (IPEC-J2 [3]) was “inactive”.

In the case of `O=C1OC[C@H]2OC(=O)c3cc(O)c(O)c(O)c3-c3c(O)c(O)c(O)c4c3C(=O)O[C@H]([C@H]3OC(=O)c5c-4c(O)c(O)c(O)c5[C@H]3O)[C@@H]2OC(=O)c2cc(O)c(O)c(O)c2-c2c1cc(O)c(O)c2O` [CASTALAGIN], the Time (Escherichia coli [4]) is reported as 36.8 min, the MIC (Escherichia coli [5]) is reported as 533 µM (≈ 498 µg/mL) and the MIC (Escherichia coli [6]) is reported as 705 µM (≈ 659 µg/mL). The Time (Escherichia coli [7]) was 515 min, the Time (Escherichia coli [8]) was 38.1 min and the Time (Escherichia coli [9]) was 347 min. The Time (Escherichia coli [10]) was >1440 min, the Activity (IPEC-J2 [11]) was “Active” and the Time (Escherichia coli [12]) was 34.9 min. The MIC (Escherichia coli [13]) was 705 µM (≈ 659 µg/mL), the Time (Escherichia coli [14]) was 34.3 min and the MIC (Escherichia coli [15]) was 705 µM (≈ 659 µg/mL). The Time (Escherichia coli [16]) was 380 min, the Time (Escherichia coli [17]) was 35.9 min and the Time (Escherichia coli [18]) was 320 min. The inhibition at 100 µM (Escherichia coli [19]) was 37.7%, the Time (Escherichia coli [20]) was >1440 min and the Time (Escherichia coli [21]) was 722 min. The Time (Escherichia coli [22]) was 870 min, the Time (Escherichia coli [23]) was 310 min and the Time (Escherichia coli [24]) was >1440 min. For the same compound, the Time (Escherichia coli [25]) was 36.6 min, the Time (Escherichia coli [26]) was 33.4 min and the Time (Escherichia coli [27]) was >1440 min. It also gave a Time (Escherichia coli [28]) of 45.6 min, an MIC (Escherichia coli [29]) of 705 µM (≈ 659 µg/mL) and an MIC (Escherichia coli [30]) of 705 µM (≈ 659 µg/mL). The MIC (Escherichia coli [31]) was 705 µM (≈ 659 µg/mL), the Time (Escherichia coli [32]) was 56.8 min and the MIC (Escherichia coli [33]) was 500 µM (≈ 467 µg/mL). For the same compound, the Time (Escherichia coli [34]) was 422 min, the Time (Escherichia coli [35]) was 502 min and the Time (Escherichia coli [36]) was 45.3 min. For the same compound, the MIC (Escherichia coli [37]) was 705 µM (≈ 659 µg/mL), the Time (Escherichia coli [38]) was 322 min and the Time (Escherichia coli [39]) was 43 min. For the same compound, the Time (Escherichia coli [40]) was 317 min, the Time (Escherichia coli [41]) was 42.9 min and the Time (Escherichia coli [42]) was 647 min.
